Experimental data: ChEMBL document CHEMBL5058577, “EUbOPEN Chemogenomics Library 2 (Multiplex)” (2022)

System: U2OS
Assay: Multiplex assay against U2OS
Assay type: toxicity, cell-based
Conditions: human
Procedure, shortened: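 Hoechst33342, BioTracker Green Microtubule Cytoskeleton Dye, MitoTracker Red and Annexin V Alexa Fluor 680 were added to live cells at seeding, and imaging on a CQ1 microscope at 37°C and 5% CO2 followed compound addition. Gating by CellPathfinder machine learning separated cells into Hoechst high-intensity objects or normal cells, then normal cells into healthy, pyknosed or fragmented nuclei, then pyknosed cells into mitotic or apoptotic. Per cents of healthy-nucleus cells are reported for the tubulin, mitochondrial-mass and membrane-permeability phenotypes.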

[1] = 12 h, 1 µM, compound concentration 1 uM, replicate 1
[2] = 12 h, 1 µM, compound concentration 1 uM, replicate 2
[3] = 12 h, 10 µM, compound concentration 10 uM, replicate 1
[4] = 12 h, 10 µM, compound concentration 10 uM, replicate 2
[5] = 24 h, 1 µM, compound concentration 1 uM, replicate 1
[6] = 24 h, 1 µM, compound concentration 1 uM, replicate 2
[7] = 24 h, 10 µM, compound concentration 10 uM, replicate 1
[8] = 24 h, 10 µM, compound concentration 10 uM, replicate 2
[9] = 48 h, 1 µM, compound concentration 1 uM, replicate 1
[10] = 48 h, 1 µM, compound concentration 1 uM, replicate 2
[11] = 48 h, 10 µM, compound concentration 10 uM, replicate 1
[12] = 48 h, 10 µM, compound concentration 10 uM, replicate 2

Cc1cc(=O)n(C)c2cc(N3C(=O)CC[C@H](NS(=O)(=O)CC(C)C)[C@H]3c3ccc(Cl)cc3)ccc12
Population Apoptotic (%) [1]: 87% | Population Fragmented Nuclei (%) [1]: 24% | Population Healthy Nuclei (%) [1]: 66% | Population Hoechst High Intensity Objects (%) [1]: 3% | Population Membrane Permeable-Phenotype (%) [1]: 3% | Population Mitochondria Different-Phenotype (%) [1]: 1% | Population Mitotic Cells (%) [1]: 12% | Population Normal (%) [1]: 96% | Population Pyknosed Nuclei (%) [1]: 9% | Population Tubulin-Different-Phenotype (%) [1]: 1% | Total Cell Count [1]: 263 | Population Apoptotic (%) [2]: 63% | Population Fragmented Nuclei (%) [2]: 21% | Population Healthy Nuclei (%) [2]: 68% | Population Hoechst High Intensity Objects (%) [2]: 1% | Population Membrane Permeable-Phenotype (%) [2]: 2% | Population Mitochondria Different-Phenotype (%) [2]: 2% | Population Mitotic Cells (%) [2]: 36% | Population Normal (%) [2]: 98% | Population Pyknosed Nuclei (%) [2]: 10% | Total Cell Count [2]: 110 | Population Apoptotic (%) [3]: 57% | Population Fragmented Nuclei (%) [3]: 21% | Population Healthy Nuclei (%) [3]: 55% | Population Hoechst High Intensity Objects (%) [3]: 5% | Population Membrane Permeable-Phenotype (%) [3]: 63% | Population Mitochondria Different-Phenotype (%) [3]: 44% | Population Mitotic Cells (%) [3]: 42% | Population Normal (%) [3]: 94% | Population Pyknosed Nuclei (%) [3]: 23% | Population Tubulin-Different-Phenotype (%) [3]: 65% | Total Cell Count [3]: 240 | Population Fragmented Nuclei (%) [4]: 16% | Population Healthy Nuclei (%) [4]: 60% | Population Hoechst High Intensity Objects (%) [4]: 3% | Population Membrane Permeable-Phenotype (%) [4]: 35% | Population Mitochondria Different-Phenotype (%) [4]: 68% | Population Normal (%) [4]: 96% | Population Tubulin-Different-Phenotype (%) [4]: 60% | Total Cell Count [4]: 83 | Population Apoptotic (%) [5]: 74% | Population Fragmented Nuclei (%) [5]: 20% | Population Healthy Nuclei (%) [5]: 68% | Population Hoechst High Intensity Objects (%) [5]: 3% | Population Membrane Permeable-Phenotype (%) [5]: 6% | Population Mitochondria Different-Phenotype (%) [5]: 3% | Population Mitotic Cells (%) [5]: 25% | Population Normal (%) [5]: 96% | Population Pyknosed Nuclei (%) [5]: 11% | Population Tubulin-Different-Phenotype (%) [5]: 4% | Total Cell Count [5]: 322 | Population Apoptotic (%) [6]: 82% | Population Fragmented Nuclei (%) [6]: 18% | Population Healthy Nuclei (%) [6]: 69% | Population Hoechst High Intensity Objects (%) [6]: 1% | Population Membrane Permeable-Phenotype (%) [6]: 9% | Population Mitochondria Different-Phenotype (%) [6]: 2% | Population Mitotic Cells (%) [6]: 17% | Population Normal (%) [6]: 98% | Population Tubulin-Different-Phenotype (%) [6]: 6% | Total Cell Count [6]: 146 | Population Apoptotic (%) [7]: 71% | Population Fragmented Nuclei (%) [7]: 20% | Population Healthy Nuclei (%) [7]: 56% | Population Hoechst High Intensity Objects (%) [7]: 5% | Population Membrane Permeable-Phenotype (%) [7]: 25% | Population Mitochondria Different-Phenotype (%) [7]: 40% | Population Mitotic Cells (%) [7]: 28% | Population Normal (%) [7]: 94% | Population Pyknosed Nuclei (%) [7]: 23% | Population Tubulin-Different-Phenotype (%) [7]: 28% | Total Cell Count [7]: 262 | Population Apoptotic (%) [8]: 81% | Population Fragmented Nuclei (%) [8]: 26% | Population Healthy Nuclei (%) [8]: 62% | Population Hoechst High Intensity Objects (%) [8]: 2% | Population Membrane Permeable-Phenotype (%) [8]: 36% | Population Mitochondria Different-Phenotype (%) [8]: 59% | Population Mitotic Cells (%) [8]: 18% | Population Normal (%) [8]: 97% | Population Pyknosed Nuclei (%) [8]: 10% | Population Tubulin-Different-Phenotype (%) [8]: 50% | Total Cell Count [8]: 108 | Population Apoptotic (%) [9]: 77% | Population Fragmented Nuclei (%) [9]: 14% | Population Healthy Nuclei (%) [9]: 73% | Population Hoechst High Intensity Objects (%) [9]: 1% | Population Membrane Permeable-Phenotype (%) [9]: 4% | Population Mitochondria Different-Phenotype (%) [9]: 3% | Population Mitotic Cells (%) [9]: 22% | Population Normal (%) [9]: 98% | Population Pyknosed Nuclei (%) [9]: 11% | Population Tubulin-Different-Phenotype (%) [9]: 2% | Total Cell Count [9]: 508 | Population Apoptotic (%) [10]: 95% | Population Fragmented Nuclei (%) [10]: 15% | Population Membrane Permeable-Phenotype (%) [10]: 6% | Population Mitochondria Different-Phenotype (%) [10]: 5% | Population Mitotic Cells (%) [10]: 5% | Population Pyknosed Nuclei (%) [10]: 10% | Population Tubulin-Different-Phenotype (%) [10]: 4% | Total Cell Count [10]: 199 | Population Apoptotic (%) [11]: 84% | Population Fragmented Nuclei (%) [11]: 25% | Population Healthy Nuclei (%) [11]: 51% | Population Hoechst High Intensity Objects (%) [11]: 6% | Population Membrane Permeable-Phenotype (%) [11]: 15% | Population Mitochondria Different-Phenotype (%) [11]: 15% | Population Mitotic Cells (%) [11]: 15% | Population Normal (%) [11]: 93% | Population Pyknosed Nuclei (%) [11]: 22% | Population Tubulin-Different-Phenotype (%) [11]: 10% | Total Cell Count [11]: 331 | Population Apoptotic (%) [12]: 71% | Population Fragmented Nuclei (%) [12]: 21% | Population Healthy Nuclei (%) [12]: 60% | Population Hoechst High Intensity Objects (%) [12]: 5% | Population Membrane Permeable-Phenotype (%) [12]: 30% | Population Mitochondria Different-Phenotype (%) [12]: 35% | Population Mitotic Cells (%) [12]: 28% | Population Normal (%) [12]: 94% | Population Pyknosed Nuclei (%) [12]: 18% | Population Tubulin-Different-Phenotype (%) [12]: 23% | Total Cell Count [12]: 120
